# According to PubChem BioAssay:
# Calls of active or inactive are those of the source.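 How the source made its calls, unless noted: active means GFP response above 150% of the DMSO level; inconclusive means fewer than 70 events counted for a yeast strain; inactive means the rest.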
# How the values were obtained:
# [1] = hit retest on RPL19A-GFP reporter strain – cell-based, S. cerevisiae, flow cytometry, cherry picks, mother/daughter gates, confirmation (AID 2270;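 active means GFP response below 50% of the DMSO control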); details: 3 h, at 10 µM, stronger effect = lower value, 100 = same GFP as DMSO wells
# [2] = yeast TOR pathway reporter LAP4-GFP change – cell-based, cherry picks, flow cytometry, mother/daughter gates, confirmation (AID 2271;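 active means GFP response above 150% of the DMSO control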;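 further: ratio of sample to DMSO plate mean so 100% equals DMSO level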); details: S. cerevisiae LAP4-GFP strain, 3 h, at 10 µM, stronger effect = higher value, 100 means same as DMSO control
# Summary of the method: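 Measured by: GFP by flow cytometry. Test system: GFP-fusion yeast strain. Input: yeast cells seeded at OD600 of 0.2. Timing: 30 °C, 3 h compound incubation, rotating. Buffer or medium: synthetic complete medium for yeast. Benchmarks: DMSO-only negative wells, rapamycin 400 ng/mL positive wells. Compound: 10 µM single dose.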
# [3] = TOR pathway reporter MEP2-GFP, retest of hits – S. cerevisiae, flow cytometry GFP, cherry picks, confirmation (AID 2272;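 active means GFP response above 150% of the DMSO control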;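 further: ratio of well signal to plate DMSO mean so 100% equals DMSO level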); details: S. cerevisiae MEP2-GFP strain, 3 h, at 10 µM, stronger effect = higher value
# [4] = yeast AGP1-GFP fluorescence change, single-dose – cell-based, flow cytometry, S. cerevisiae, cherry picks, confirmation (AID 2273);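 further: median GFP channel fluorescence over the whole cell population gate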; details: S. cerevisiae AGP1-GFP strain, 3 h, at 10 µM
# [5] = TOR pathway CIT2 reporter hit retest – S. cerevisiae, GFP fusion, cherry picks, mother/daughter gates, confirmation (AID 2274); details: S. cerevisiae CIT2-GFP strain, flow cytometry, 3 h, at 10 µM, stronger effect = higher value
# [6] = measured here: daughter cell gate
# [7] = measured here: mother cell gate
# [8] = measured here: daughter cell gate response
# [9] = measured here: mother cell gate response
Structure (SMILES),GFP response vs DMSO [1],"GFP response vs DMSO [1, 6] [%]","GFP response vs DMSO [1, 7] [%]",GFP response relative to DMSO [2],"GFP response relative to DMSO [2, 8] [%]","GFP response relative to DMSO [2, 9] [%]",GFP response vs DMSO [3],"GFP response, % of DMSO [4]","GFP response, % of DMSO [5]","GFP response, % of DMSO [5, 6] [%]","GFP response, % of DMSO [5, 7] [%]"
O=C(Nc1c2ccccc2nc2ccccc12)C(Cl)(Cl)Cl,91.7% (inactive),77.9,83.4,88.7% (inactive),87.3,94.1,98.8% (inactive),87.8% (inactive),95.9% (inactive),77.8,70.8
CCOc1cc(C(=O)N2CCN(c3ccc(C(C)=O)cc3)CC2)cc(OCC)c1OCC,91.8% (inactive),91.2,89.8,126% (inactive),110,125,109% (inactive),104% (inactive),106% (inactive),105,105
CCOc1ccc(N2C(=O)CC(SCCN)C2=O)cc1 (stereo unspecified),97.6% (inactive),98.9,96.6,97.9% (inactive),99.2,97.2,105% (inactive),92.3% (inactive),98.3% (inactive),99.1,98.5
COc1ccc(N2C(=O)C(Cl)=C(Nc3ccccc3OC)C2=O)cc1,101% (inactive),98.4,102,98.2% (inactive),94.2,98.4,105% (inactive),98% (inactive),97.3% (inactive),97.4,98.1
COc1ccc(C2CC(c3ccccc3)=NN2S(=O)(=O)c2ccc(C)cc2)c(OC)c1 (stereo unspecified),102% (inactive),98.8,100,102% (inactive),99.1,104,103% (inactive),101% (inactive),102% (inactive),99.2,99.3
COc1ccc(-n2c(N)c(C(=O)Nc3c(C)n(C)n(-c4ccccc4)c3=O)c3nc4ccccc4nc32)cc1,97.4% (inactive),94.4,98.1,99.5% (inactive),99.1,99.4,103% (inactive),102% (inactive),94.4% (inactive),93.8,94.4
CCOC(=O)Cc1csc(NC(=O)CCCCCN2C(=O)c3cccc4cccc(c34)C2=O)n1,98.7% (inactive),99.3,99.3,88.4% (inactive),87.8,89.7,102% (inactive),98.2% (inactive),102% (inactive),98.3,101
COc1ccc(C2N(c3ccc(Cl)cc3)N=C(C(C)=O)N(C)N2C(C)=O)cc1 (stereo unspecified),100% (inactive),99.6,100,104% (inactive),101,103,101% (inactive),101% (inactive),106% (inactive),106,106
COC(=O)Cn1c(C)c(/C=C/c2cc[n+](C)cc2)c2ccccc21,100% (inactive),99.6,101,119% (inactive),121,117,129% (inactive),99.7% (inactive),117% (inactive),121,113
CCCc1[nH]nc2c1C(c1cc(OC)cc(OC)c1)C(C#N)=C(N)O2 (stereo unspecified),101% (inactive),99.8,101,103% (inactive),100,106,102% (inactive),100% (inactive),95.2% (inactive),93.2,95.5
O=C1/C(=C\c2ccccn2)SC(=S)N1Nc1ncc(C(F)(F)F)cc1Cl,99.1% (inactive),98.3,99,98.8% (inactive),92.2,99.5,102% (inactive),94.9% (inactive),95% (inactive),94.6,93.3
N/C(Cc1ccc(Cl)cc1Cl)=N\OC(=O)c1ccccc1,99.2% (inactive),86.3,89.4,222% (active),145,213,125% (inactive),105% (inactive),181% (active),117,157
Cc1cccc(NC(=O)c2ccccc2O)c1C,97.3% (inactive),94.7,96.9,112% (inactive),104,116,99.3% (inactive),98.4% (inactive),95.8% (inactive),95.8,94.9
Cc1ccc(NCN2C(=O)C3C4C=CC(C4)C3C2=O)cc1 (stereo unspecified),96.4% (inactive),97,98.1,95.3% (inactive),93.6,96.5,97.5% (inactive),98.4% (inactive),102% (inactive),102,100
COc1ccccc1NC1=C(Cl)C(=O)N(c2ccccc2)C1=O,103% (inactive),103,103,93.7% (inactive),92,94.1,103% (inactive),97% (inactive),103% (inactive),105,101
O=[N+]([O-])/C=C/c1cn(Cc2ccccc2)c2ccccc12,103% (inactive),98.1,98.2,134% (inactive),131,138,102% (inactive),98.3% (inactive),96.5% (inactive),94.8,91.2
